# Assay results from ChEMBL document CHEMBL3400011, “Canthinone alkaloids are novel protein tyrosine phosphatase 1B inhibitors” (Bioorg Med Chem Lett, 2015).
# Assays:
# Homo sapiens [1] = species on record: Homo sapiens; assay: Ratio of inhibition rate for PTP1B (unknown origin) at 75 uM to inhibition rate for TCPTP (unknown origin) at 100 uM
# Homo sapiens [2] = species on record: Homo sapiens; assay: Ratio of inhibition rate for PTP1B (unknown origin) at 75 uM to inhibition rate for VHR (unknown origin) at 100 uM
# Homo sapiens [3] = species on record: Homo sapiens; assay: Ratio of inhibition rate for PTP1B (unknown origin) at 75 uM to inhibition rate for SHP1 (unknown origin) at 100 uM
# Homo sapiens [4] = species on record: Homo sapiens; assay: Ratio of inhibition rate for PTP1B (unknown origin) at 75 uM to inhibition rate for SHP2 (unknown origin) at 100 uM
# HepG2 = assay: Induction of Akt phosphorylation in insulin-stimulated human HepG2 cells assessed as pAkt/Akt ratio at 50 uM after 5 mins by western blotting analysis relative to control; type: functional
# Outline: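 HepG2 cells were treated with compound at 50 µM, then stimulated with insulin. pAkt was assessed by western blotting at 0 and 5 min after insulin. DMSO served as the negative control and sodium orthovanadate (200 µM) as the positive control. Values are expressed relative to control.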
# [5] = molecular target: T1, Tyrosine-protein phosphatase non-receptor type 1 (Homo sapiens, UniProt P18031); assay: Inhibition of PTP1B (unknown origin)
# T1 sequence (P18031 whole entry): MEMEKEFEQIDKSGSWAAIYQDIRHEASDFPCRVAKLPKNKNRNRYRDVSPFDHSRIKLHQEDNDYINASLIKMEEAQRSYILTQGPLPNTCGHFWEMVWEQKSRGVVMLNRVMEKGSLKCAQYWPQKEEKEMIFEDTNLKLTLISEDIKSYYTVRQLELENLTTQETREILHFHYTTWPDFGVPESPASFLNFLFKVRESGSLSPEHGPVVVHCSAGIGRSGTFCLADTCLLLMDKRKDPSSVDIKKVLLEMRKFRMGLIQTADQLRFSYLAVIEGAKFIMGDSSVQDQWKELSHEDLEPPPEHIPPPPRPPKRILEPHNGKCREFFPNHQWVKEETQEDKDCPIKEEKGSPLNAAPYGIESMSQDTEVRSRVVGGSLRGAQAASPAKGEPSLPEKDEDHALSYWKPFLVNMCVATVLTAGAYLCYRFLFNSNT
# Outline: (§1)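 PTP1B enzymatic assay with RK-682 as the positive control. For the single-point screen, compounds were tested at a final 100 µM. For dose–response, inhibition was measured over a range of compound concentrations, and IC50 was obtained by regression analysis.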
# [6] = molecular target: T1, Tyrosine-protein phosphatase non-receptor type 1; assay: Non-competitive inhibition of PTP1B (unknown origin) assessed as hydrolysis of para-nitrophenylphosphate by Lineweaver-Burk plot
# Outline: (§2)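 Kinetic study of PTP1B varying both compound and p-nitrophenylphosphate substrate concentrations. Mode was read from Lineweaver–Burk plots. Slopes from those plots were replotted against compound concentration (secondary plot), and Ki was calculated from that plot.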
# [7] = molecular target: T2, Tyrosine-protein phosphatase non-receptor type 1 (Homo sapiens) (UniProt P18031); assay: Inhibition of PTP1B (unknown origin) assessed as inhibition rate at 100 uM; outline: as §1
# T2 sequence (whole entry): T1 sequence (P18031 whole entry)
# [8] = molecular target: T3, Tyrosine-protein phosphatase non-receptor type 2 (Homo sapiens) (UniProt P17706); assay: Inhibition of TCPTP (unknown origin) assessed as inhibition rate at 100 uM
# T3 sequence (whole entry): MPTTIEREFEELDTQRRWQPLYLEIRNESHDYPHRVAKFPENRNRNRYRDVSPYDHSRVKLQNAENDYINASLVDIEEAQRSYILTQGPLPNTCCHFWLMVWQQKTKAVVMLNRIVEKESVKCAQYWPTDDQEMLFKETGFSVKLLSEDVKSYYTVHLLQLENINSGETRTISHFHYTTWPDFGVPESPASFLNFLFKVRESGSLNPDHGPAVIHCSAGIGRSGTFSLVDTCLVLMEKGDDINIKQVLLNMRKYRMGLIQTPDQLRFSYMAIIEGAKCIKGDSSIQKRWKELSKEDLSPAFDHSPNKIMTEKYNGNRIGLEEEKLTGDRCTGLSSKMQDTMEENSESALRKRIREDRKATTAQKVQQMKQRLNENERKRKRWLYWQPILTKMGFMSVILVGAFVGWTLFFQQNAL
# [9] = molecular target: Dual specificity protein phosphatase 3 (Homo sapiens) (UniProt P51452); assay: Inhibition of VHR (unknown origin) assessed as inhibition rate at 100 uM
# Chain of Dual specificity protein phosphatase 3 (Homo sapiens) (P51452 whole entry, looked up): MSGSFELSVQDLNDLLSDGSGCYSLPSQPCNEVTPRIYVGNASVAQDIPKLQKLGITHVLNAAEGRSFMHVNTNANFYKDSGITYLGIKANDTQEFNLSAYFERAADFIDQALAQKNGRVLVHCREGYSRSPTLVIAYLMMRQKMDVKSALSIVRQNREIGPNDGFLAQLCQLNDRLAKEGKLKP
# [10] = molecular target: Tyrosine-protein phosphatase non-receptor type 6 (Homo sapiens) (UniProt P29350); assay: Inhibition of SHP1 (unknown origin) assessed as inhibition rate at 100 uM
# Chain of Tyrosine-protein phosphatase non-receptor type 6 (Homo sapiens) (P29350 whole entry): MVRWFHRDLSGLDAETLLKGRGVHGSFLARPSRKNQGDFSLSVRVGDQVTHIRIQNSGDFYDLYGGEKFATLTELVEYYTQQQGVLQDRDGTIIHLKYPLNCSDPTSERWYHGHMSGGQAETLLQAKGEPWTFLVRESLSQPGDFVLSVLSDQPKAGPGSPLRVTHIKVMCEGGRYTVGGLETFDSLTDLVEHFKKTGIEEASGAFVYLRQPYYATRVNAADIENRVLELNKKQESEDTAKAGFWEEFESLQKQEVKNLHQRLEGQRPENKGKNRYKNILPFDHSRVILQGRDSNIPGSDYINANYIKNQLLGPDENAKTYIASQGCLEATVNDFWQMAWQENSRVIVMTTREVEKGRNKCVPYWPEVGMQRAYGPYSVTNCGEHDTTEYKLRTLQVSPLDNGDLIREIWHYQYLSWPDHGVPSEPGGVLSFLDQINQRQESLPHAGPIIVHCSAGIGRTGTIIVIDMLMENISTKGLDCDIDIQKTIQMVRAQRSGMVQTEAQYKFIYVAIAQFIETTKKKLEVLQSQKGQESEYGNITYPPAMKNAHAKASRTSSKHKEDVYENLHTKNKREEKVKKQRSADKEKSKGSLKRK
# [11] = molecular target: T4, Tyrosine-protein phosphatase non-receptor type 11 (Homo sapiens) (UniProt Q06124); assay: Inhibition of SHP2 (unknown origin) assessed as inhibition rate at 100 uM
# T4 sequence (whole entry): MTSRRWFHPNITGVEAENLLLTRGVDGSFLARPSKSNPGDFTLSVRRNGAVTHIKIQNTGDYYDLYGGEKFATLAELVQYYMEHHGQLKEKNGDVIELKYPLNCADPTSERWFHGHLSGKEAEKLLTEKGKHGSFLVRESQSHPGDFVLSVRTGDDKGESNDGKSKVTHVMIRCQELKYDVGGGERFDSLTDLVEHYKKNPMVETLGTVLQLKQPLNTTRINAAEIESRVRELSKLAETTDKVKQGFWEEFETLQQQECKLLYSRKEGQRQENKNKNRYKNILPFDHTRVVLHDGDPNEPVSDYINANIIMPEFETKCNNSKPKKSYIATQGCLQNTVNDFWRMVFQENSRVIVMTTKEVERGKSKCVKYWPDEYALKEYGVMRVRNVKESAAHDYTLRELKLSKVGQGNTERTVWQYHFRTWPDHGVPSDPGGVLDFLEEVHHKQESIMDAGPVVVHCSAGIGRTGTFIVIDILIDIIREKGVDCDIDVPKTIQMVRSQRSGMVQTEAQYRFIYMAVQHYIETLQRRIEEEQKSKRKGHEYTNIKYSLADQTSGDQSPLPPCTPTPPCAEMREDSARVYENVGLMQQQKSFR
# [12] = molecular target: Dual specificity protein phosphatase 3 (Homo sapiens) (UniProt P51452); assay: Inhibition of VHR (unknown origin) assessed as inhibition rate at 90 uM
# [13] = molecular target: Tyrosine-protein phosphatase non-receptor type 6 (Homo sapiens) (UniProt P29350); assay: Inhibition of SHP1 (unknown origin) assessed as inhibition rate at 90 uM
# [14] = molecular target: T4, Tyrosine-protein phosphatase non-receptor type 11 (Homo sapiens); assay: Inhibition of SHP2 (unknown origin) assessed as inhibition rate at 90 uM
# [15] = molecular target: T3, Tyrosine-protein phosphatase non-receptor type 2 (Homo sapiens); assay: Inhibition of TCPTP (unknown origin) assessed as inhibition rate at 90 uM
# [16] = molecular target: T2, Tyrosine-protein phosphatase non-receptor type 1 (Homo sapiens); conditions: 90 uM
# Homo sapiens [17] = species on record: Homo sapiens; assay: Ratio of inhibition rate for PTP1B (unknown origin) at 75 uM to inhibition rate for TCPTP (unknown origin) at 75 uM
# Homo sapiens [18] = species on record: Homo sapiens; assay: Ratio of inhibition rate for PTP1B (unknown origin) at 75 uM to inhibition rate for VHR (unknown origin) at 75 uM
# Homo sapiens [19] = species on record: Homo sapiens; assay: Ratio of inhibition rate for PTP1B (unknown origin) at 75 uM to inhibition rate for SHP1 (unknown origin) at 75 uM
# Homo sapiens [20] = species on record: Homo sapiens; assay: Ratio of inhibition rate for PTP1B (unknown origin) at 75 uM to inhibition rate for SHP2 (unknown origin) at 75 uM
# [21] = molecular target: T1, Tyrosine-protein phosphatase non-receptor type 1; assay: Competitive inhibition of PTP1B (unknown origin) assessed as hydrolysis of para-nitrophenylphosphate by Lineweaver-Burk plot; outline: as §2
# [22] = molecular target: T2, Tyrosine-protein phosphatase non-receptor type 1 (Homo sapiens); assay: Inhibition of PTP1B (unknown origin) assessed as inhibition rate at 75 uM
# [23] = molecular target: T3, Tyrosine-protein phosphatase non-receptor type 2 (Homo sapiens); assay: Inhibition of TCPTP (unknown origin) assessed as inhibition rate at 75 uM
# [24] = molecular target: Dual specificity protein phosphatase 3 (Homo sapiens) (UniProt P51452); assay: Inhibition of VHR (unknown origin) assessed as inhibition rate at 75 uM
# [25] = molecular target: Tyrosine-protein phosphatase non-receptor type 6 (Homo sapiens) (UniProt P29350); assay: Inhibition of SHP1 (unknown origin) assessed as inhibition rate at 75 uM
# [26] = molecular target: T4, Tyrosine-protein phosphatase non-receptor type 11 (Homo sapiens); assay: Inhibition of SHP2 (unknown origin) assessed as inhibition rate at 75 uM
Ratio (Homo sapiens [1]),Ratio (Homo sapiens [2]),Ratio (Homo sapiens [3]),Ratio (Homo sapiens [4]),IC50 [5] [µM],Ki [6] [µM],inhibition [7] [%],inhibition [8] [%],inhibition [9] [%],inhibition [10] [%],inhibition [11] [%],SMILES,pAkt/Akt ratio (HepG2),further results
6.3,1.5,3.3,2.1,19.2,12.9,93.8,15,61.4,28.7,44.4,COc1ccc2c3ccn(C)c4cc(=O)c(=O)n(c3-4)c2c1,1.8,
,,,,28.9,18.4,,,,,,CC(=O)Oc1cc2nccc3c4ccccc4n(c1=O)c23,2.1,inhibition [12]: 46%; inhibition [13]: 30.2%; inhibition [14]: 23%; inhibition [15]: 22.1%; inhibition [16]: 90.3%
,,,,19.8,,,,,,,Cn1ccc2c3n(c(=O)c(=O)cc1-3)c1ccccc21,2.4,Ratio (Homo sapiens [17]): 3.2; Ratio (Homo sapiens [18]): 4.4; Ratio (Homo sapiens [19]): 6.9; Ratio (Homo sapiens [20]): 5.6; Ki [21]: 7.07 µM; inhibition [22]: 91.4%; inhibition [23]: 29%; inhibition [24]: 20.6%; inhibition [25]: 13.2%; inhibition [26]: 16.3%
2.3,4.6,4.4,3.6,27.8,20,91,40,19.7,20.6,25,CCc1c2n(C)ccc3c-2n(c(=O)c1=O)c1ccccc31,1.2,
